Measurements taken from publication PMC4475445 (Journal of immunology (Baltimore, Md. : 1950), 2015).

Legend:
BMMΦ [1] = experiment: Apoptosis assay; assay type: cell-based; settings: wild-type and Btk-/-Tec-/- BMMΦ, several doses, Figure S2D
How it was run: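 Bone marrow was flushed from femurs and tibias of 6–15-week-old mice, red cells were lysed, and the cells were filtered and plated at 7.5 × 10^5 cells/ml. Cells were grown in DMEM with 10% heat-inactivated FBS, 10 mM Hepes and 10% CMG 12-14 conditioned medium as the M-CSF source, and re-plated on day 5. Apoptosis was scored by annexin V/7-AAD staining and flow cytometry.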

BMMΦ [2] = experiment: TLR-dependent cytokine secretion; assay type: cell-based, mouse; settings: 30 min pretreatment, then LPS or CpG 16 h; wild-type and Btk-/-Tec-/- BMMΦ
Tec = molecular target: T1, Tec (Homo sapiens, UniProt P42680); experiment: HotSpot radioisotope kinase assay; assay type: biochemical
T1 sequence (P42680 1-631): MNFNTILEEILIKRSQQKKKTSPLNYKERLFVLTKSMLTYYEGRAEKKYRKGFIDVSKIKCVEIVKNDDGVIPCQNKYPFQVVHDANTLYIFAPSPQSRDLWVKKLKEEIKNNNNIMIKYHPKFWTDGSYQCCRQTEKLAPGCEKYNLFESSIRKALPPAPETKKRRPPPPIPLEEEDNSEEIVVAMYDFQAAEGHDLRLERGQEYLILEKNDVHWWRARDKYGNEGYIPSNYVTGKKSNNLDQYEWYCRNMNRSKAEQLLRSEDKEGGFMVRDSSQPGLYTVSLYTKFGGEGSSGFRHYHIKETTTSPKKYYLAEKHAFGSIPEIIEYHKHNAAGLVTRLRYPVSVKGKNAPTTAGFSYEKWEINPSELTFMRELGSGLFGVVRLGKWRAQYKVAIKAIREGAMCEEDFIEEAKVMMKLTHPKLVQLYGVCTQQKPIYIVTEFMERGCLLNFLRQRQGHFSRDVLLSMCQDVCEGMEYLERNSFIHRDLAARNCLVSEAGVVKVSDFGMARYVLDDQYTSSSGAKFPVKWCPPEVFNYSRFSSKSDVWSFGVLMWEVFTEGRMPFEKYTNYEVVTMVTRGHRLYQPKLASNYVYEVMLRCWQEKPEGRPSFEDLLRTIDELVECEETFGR
How it was run: (§1)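 Radiometric HotSpot assay with P81 filter capture. Kinase was added to freshly prepared substrate with cofactors and preincubated 30 min at room temperature, then started with 33P-ATP, with ATP at Km or 10× Km. Reactions ran 2 hr at room temperature; unreacted phosphate was washed off with 0.1% phosphoric acid. Test compound: 10 doses, […] serial dilution from 10 μM. Duplicates; staurosporine positive control.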

ITK = molecular target: T2, ITK (Homo sapiens, UniProt Q08881); experiment: HotSpot radioisotope kinase assay; assay type: biochemical
T2 sequence (Q08881 1-620): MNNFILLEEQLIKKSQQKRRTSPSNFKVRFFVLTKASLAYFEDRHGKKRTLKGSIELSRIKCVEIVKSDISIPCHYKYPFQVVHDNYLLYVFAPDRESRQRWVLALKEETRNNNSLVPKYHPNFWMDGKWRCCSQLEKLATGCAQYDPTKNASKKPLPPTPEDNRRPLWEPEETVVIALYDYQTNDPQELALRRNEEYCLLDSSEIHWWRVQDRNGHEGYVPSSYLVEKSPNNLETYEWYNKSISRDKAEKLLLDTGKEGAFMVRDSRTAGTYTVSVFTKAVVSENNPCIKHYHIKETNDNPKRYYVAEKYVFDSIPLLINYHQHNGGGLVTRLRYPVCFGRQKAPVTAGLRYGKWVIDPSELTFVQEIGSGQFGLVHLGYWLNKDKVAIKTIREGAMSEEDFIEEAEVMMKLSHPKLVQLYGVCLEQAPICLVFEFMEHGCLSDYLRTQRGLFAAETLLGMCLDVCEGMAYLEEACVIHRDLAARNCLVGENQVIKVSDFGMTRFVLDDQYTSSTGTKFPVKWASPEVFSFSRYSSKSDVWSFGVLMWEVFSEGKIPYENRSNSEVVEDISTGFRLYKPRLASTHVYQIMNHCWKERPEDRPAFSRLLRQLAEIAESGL
How it was run: as §1

Tec kinases = experiment: Kinase selectivity panel; assay type: biochemical; settings: 1μM test concentration, 10 μM 33P-ATP; Supplemental Table 2
How it was run: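 Test compound was dissolved in DMSO and tested at 1 μM final. Each kinase was added to fresh substrate with cofactors in reaction buffer and preincubated 30 min at room temperature. Reactions were started with 10 μM 33P-ATP and ran 2 hr at room temperature. After termination, unreacted phosphate was washed off with 0.1% phosphoric acid and bound label was read by P81 filtration. Run in duplicate; 10 μM staurosporine positive control.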

Btk = Btk (Homo sapiens, UniProt Q06187); experiment: HotSpot radioisotope kinase assay; assay type: biochemical
Btk, sequence (Q06187 whole entry): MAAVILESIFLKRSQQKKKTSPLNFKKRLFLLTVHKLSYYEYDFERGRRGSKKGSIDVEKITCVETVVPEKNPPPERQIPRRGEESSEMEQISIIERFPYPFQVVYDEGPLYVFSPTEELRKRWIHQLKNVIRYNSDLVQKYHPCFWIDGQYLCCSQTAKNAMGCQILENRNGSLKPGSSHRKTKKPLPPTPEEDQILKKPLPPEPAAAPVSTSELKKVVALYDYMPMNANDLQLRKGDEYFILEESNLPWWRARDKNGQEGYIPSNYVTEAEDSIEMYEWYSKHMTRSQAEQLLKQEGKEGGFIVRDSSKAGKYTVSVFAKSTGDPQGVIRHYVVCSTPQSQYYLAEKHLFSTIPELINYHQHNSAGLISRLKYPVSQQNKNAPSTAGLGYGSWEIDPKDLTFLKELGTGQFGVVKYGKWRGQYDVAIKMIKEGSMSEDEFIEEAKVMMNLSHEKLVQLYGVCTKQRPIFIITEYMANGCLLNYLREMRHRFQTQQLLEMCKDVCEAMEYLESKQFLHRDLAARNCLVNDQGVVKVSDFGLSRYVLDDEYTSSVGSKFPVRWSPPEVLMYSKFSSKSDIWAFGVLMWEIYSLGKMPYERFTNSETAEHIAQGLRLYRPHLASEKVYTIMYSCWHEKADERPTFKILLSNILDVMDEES
How it was run: as §1

Bmx = molecular target: T3, Bmx (Homo sapiens, UniProt P51813); experiment: HotSpot radioisotope kinase assay; assay type: biochemical
T3 sequence (P51813 1-675): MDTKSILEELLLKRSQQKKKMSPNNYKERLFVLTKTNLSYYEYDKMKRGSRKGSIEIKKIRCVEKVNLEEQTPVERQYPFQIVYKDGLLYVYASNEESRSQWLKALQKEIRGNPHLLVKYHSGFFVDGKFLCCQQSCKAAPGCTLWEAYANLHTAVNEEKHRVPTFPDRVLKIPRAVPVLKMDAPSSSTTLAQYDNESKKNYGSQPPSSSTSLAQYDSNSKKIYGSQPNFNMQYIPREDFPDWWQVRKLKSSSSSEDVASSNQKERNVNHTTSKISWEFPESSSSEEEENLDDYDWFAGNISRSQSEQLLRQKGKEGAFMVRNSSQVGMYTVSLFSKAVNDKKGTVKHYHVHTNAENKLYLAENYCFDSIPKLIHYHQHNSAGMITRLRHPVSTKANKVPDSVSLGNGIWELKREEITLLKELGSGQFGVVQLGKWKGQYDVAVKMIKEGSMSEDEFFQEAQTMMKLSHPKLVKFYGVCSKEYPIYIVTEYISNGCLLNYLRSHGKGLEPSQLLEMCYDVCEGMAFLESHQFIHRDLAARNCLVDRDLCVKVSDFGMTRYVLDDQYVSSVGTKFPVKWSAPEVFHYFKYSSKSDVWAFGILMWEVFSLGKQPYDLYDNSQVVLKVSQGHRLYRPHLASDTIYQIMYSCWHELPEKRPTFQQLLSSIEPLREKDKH
How it was run: as §1

Row | SMILES | Percentage of dead (7-AAD positive) or apoptotic (Annexin V positive) cells (BMMΦ [1]) | TLR-dependent secretion of IL6 (BMMΦ [2]) | TLR-dependent secretion of TNF (BMMΦ [2]) | IC50 (Tec) [nM] | IC50 (ITK) [nM] | Kinase selectivity (Tec kinases) | IC50 (Btk) [nM] | IC50 (Bmx) [nM]
1 | C=CC(=O)Nc1cccc(Nc2nc(Nc3ccc(OCCOC)cc3)ncc2F)c1 [CC-292] | did not alter | decreased | decreased |  |  |  |  | 
2 | C=CC(=O)Nc1cccc(Nc2nc(Nc3ccc(OCCOC)c(F)c3)ncc2F)c1 [Compound1, N-(3-((5-fluoro-2-((3-fluoro-4-(2-methoxyethoxy)phenyl)amino)pyrimidin-4-yl)amino)phenyl)acrylamide] |  |  |  | 22 | 172 | highly selective for Tec kinases | 12.5 | 2.1
